Measurements from ChEMBL document CHEMBL4422659, “Discovery of novel 4-phenyl-2-(pyrrolidinyl)nicotinamide derivatives as potent Nav1.1 activators” (Bioorg Med Chem Lett, 2019).
≈ marks a conversion by molar mass, not a printed value.

Legend:
[1] = molecular target: Sodium channel protein type 1 subunit alpha (Homo sapiens) (UniProt P35498); test: Activation of human Nav1.1 expressed in T-Rex-CHO cells assessed as change in decay time constant of channel currents at 0.03 uM by Q-patch assay relative to control; type: cell-based
Method in brief: (§1)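 Human Nav1.1 in CHO cells, Q-patch automated patch clamp; current decay time constant (tau) and top current ratio expressed as % of control; mean of N=4 unless noted, standard deviation reported.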

[2] = molecular target: Sodium channel protein type 1 subunit alpha (Homo sapiens) (UniProt P35498); test: Activation of human Nav1.1 expressed in T-Rex-CHO cells assessed as change in decay time constant of channel currents at 1 uM at holding potential of -120 mV by automated patch-clamp electrophysiology assay relative to control; type: cell-based
Method in brief: (§2)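 Human Nav1.1 stably expressed in CHO cells; inactivation current decay time constant (tau) measured on IonWorks automated patch platform; tau given as % of control; mean of N=5 unless noted, standard deviation reported.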

[3] = molecular target: Sodium channel protein type 1 subunit alpha (Homo sapiens) (UniProt P35498); test: Activation of human Nav1.1 expressed in T-Rex-CHO cells assessed as change in decay time constant of channel currents at 1 uM by Q-patch assay relative to control; type: cell-based; method in brief: as §1
[4] = molecular target: Sodium channel protein type 1 subunit alpha (Homo sapiens) (UniProt P35498); test: Activation of human Nav1.1 expressed in T-Rex-CHO cells assessed as change in decay time constant of channel currents at 3 uM at holding potential of -120 mV by automated patch-clamp electrophysiology assay relative to control; type: cell-based; method in brief: as §2
[5] = molecular target: Sodium channel protein type 1 subunit alpha (Homo sapiens) (UniProt P35498); test: Activation of human Nav1.1 expressed in T-Rex-CHO cells assessed as change in decay time constant of channel currents at 0.3 uM at holding potential of -120 mV by automated patch-clamp electrophysiology assay relative to control; type: cell-based; method in brief: as §2
[6] = molecular target: Sodium channel protein type 1 subunit alpha (Homo sapiens) (UniProt P35498); test: Activation of human Nav1.1 expressed in T-Rex-CHO cells assessed as change in decay time constant of channel currents at 0.3 uM by Q-patch assay relative to control; type: cell-based; method in brief: as §1
[7] = molecular target: Sodium channel protein type 1 subunit alpha (Homo sapiens) (UniProt P35498); test: Activation of human Nav1.1 expressed in T-Rex-CHO cells assessed as change in decay time constant of channel currents at 0.1 uM by Q-patch assay relative to control; type: cell-based; method in brief: as §1
[8] = molecular target: Sodium channel protein type 1 subunit alpha (Homo sapiens) (UniProt P35498); test: Activation of human Nav1.1 expressed in T-Rex-CHO cells assessed as change in decay time constant of channel currents at 10 uM at holding potential of -120 mV by automated patch-clamp electrophysiology assay relative to control; type: cell-based; method in brief: as §2
[9] = molecular target: Sodium channel protein type 1 subunit alpha (Homo sapiens) (UniProt P35498); test: Activation of human Nav1.1 expressed in T-Rex-CHO cells assessed as change in decay time constant of channel currents at 3 uM by Q-patch assay relative to control; type: cell-based; method in brief: as §1
[10] = molecular target: Sodium channel protein type 1 subunit alpha (Homo sapiens) (UniProt P35498); test: Activation of human Nav1.1 expressed in T-Rex-CHO cells assessed as change in decay time constant of channel currents at 30 uM at holding potential of -120 mV by automated patch-clamp electrophysiology assay relative to control; type: cell-based; method in brief: as §2
[11] = molecular target: Sodium channel protein type 1 subunit alpha (Homo sapiens) (UniProt P35498); test: Activation of human Nav1.1 expressed in T-Rex-CHO cells assessed as change in top peak current at 1 uM by Q-patch assay relative to control; type: cell-based; method in brief: as §1
[12] = molecular target: Sodium channel protein type 1 subunit alpha (Homo sapiens) (UniProt P35498); test: Activation of human Nav1.1 expressed in T-Rex-CHO cells assessed as change in top peak current at 3 uM by Q-patch assay relative to control; type: cell-based; method in brief: as §1
[13] = 1-octanol/water partition co-efficient, log D of the compound at pH 7.4 by chromatographic analysis; type: physicochemical
[14] = molecular target: Sodium channel protein type 1 subunit alpha (Homo sapiens) (UniProt P35498); test: Activation of human Nav1.1 expressed in T-Rex-CHO cells assessed as change in top peak current at 10 uM by Q-patch assay relative to control; type: cell-based; method in brief: as §1
[15] = Aqueous solubility of compound at pH 6.8 by UV absorbance method; type: physicochemical; settings: buffer
Method in brief: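 Solubility determined at pH 6.8.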

[16] = molecular target: Sodium channel protein type 1 subunit alpha (Homo sapiens) (UniProt P35498); test: Activation of human Nav1.1 expressed in T-Rex-CHO cells assessed as change in decay time constant of channel currents at 10 uM by Q-patch assay relative to control; type: cell-based; method in brief: as §1

SMILES	Activity [2] [%]	Activity [3] [%]	Activity [4] [%]	Activity [8] [%]	further results
CC(C)c1ccc(NC(=O)c2c(-c3cc(F)ccc3F)ncnc2N2CC[C@H](F)C2)cn1	260	1900	714	–	Activity [1]: 124%; Activity [5]: 135%; Activity [6]: 853%; Activity [7]: 193%
CC(C)c1ccc(NC(=O)c2c(-c3ccoc3)ncnc2N2CC[C@H](F)C2)cn1	80	–	115	–	–
CC(C)c1ccc(NC(=O)c2c(-c3ccco3)ncnc2N2CC[C@H](F)C2)cn1	86	–	98	–	–
CC(C)c1ccc(NC(=O)c2c(-c3ccc(Cl)cc3)ncnc2N2CCCC2)cn1	–	–	140	257	–
CC(C)c1ccc(NC(=O)c2c(-c3ccc(Cl)cc3)ncnc2N2CCC(F)(F)C2)cn1	–	–	184	131	–
CC(C)c1ccc(NC(=O)c2c(-c3ccc(Cl)cc3)ncnc2N2CCC2)cn1	–	–	111	90	–
CC(C)c1ccc(NC(=O)c2c(-c3cc(F)cc(F)c3F)ncnc2N2CC[C@H](F)C2)cn1	114	–	298	–	–
CC(C)c1ccc(NC(=O)c2c(-c3ccc(Cl)cc3)ccnc2N2CCOCC2)cn1	–	–	374	767	–
Cc1cc(C)c(NC(=O)c2c(-c3ccc(Cl)cc3)noc2N2CCOCC2)c(C)c1	–	113	99	102	Activity [9]: 120%; Activity [10]: 138%; Activity [11]: 92%; Activity [12]: 86%; chromatographic logD [13]: 3.43; Activity [14]: 86%; solubility [15]: 0.9 µg/mL (≈ 2.11 µM); Activity [16]: 179%
CC(C)c1ccc(NC(=O)c2c(-c3ccc(Cl)cc3)ncnc2N2CCOCC2)cn1	–	198	258	370	Activity [9]: 731%; Activity [10]: 555%; Activity [11]: 113%; Activity [12]: 115%; chromatographic logD [13]: 2.97; Activity [14]: 131%; solubility [15]: > 100 µg/mL; Activity [16]: 774%
CC(C)c1ccc(NC(=O)c2c(-c3ccc(Cl)cc3)ncnc2N2CC[C@H](F)C2)cn1	107	682	257	342	Activity [6]: 170%
CC(C)c1ccc(NC(=O)c2c(-c3cc(F)ccc3F)cncc2N2CC[C@H](F)C2)cn1	124	–	–	–	Activity [5]: 92%
